Test results as given in ChEMBL document CHEMBL1135609, “Discovery of gamma-lactam hydroxamic acids as selective inhibitors of tumor necrosis factor alpha converting enzyme: design, synthesis, and structure-activity relationships” (J Med Chem, 2002).
pIC50, pKi: −log10 of the molar value.

Columns and labels:
[1] = molecular target: Matrix metalloproteinase-9 (Homo sapiens, UniProt P14780); experiment: Affinity towards Matrix metalloprotease-9 (MMP-9)
[2] = molecular target: 72 kDa type IV collagenase (Homo sapiens, UniProt P08253); experiment: Affinity for Matrix metalloprotease-2 (MMP-2)
Chain of 72 kDa type IV collagenase (P08253 whole entry): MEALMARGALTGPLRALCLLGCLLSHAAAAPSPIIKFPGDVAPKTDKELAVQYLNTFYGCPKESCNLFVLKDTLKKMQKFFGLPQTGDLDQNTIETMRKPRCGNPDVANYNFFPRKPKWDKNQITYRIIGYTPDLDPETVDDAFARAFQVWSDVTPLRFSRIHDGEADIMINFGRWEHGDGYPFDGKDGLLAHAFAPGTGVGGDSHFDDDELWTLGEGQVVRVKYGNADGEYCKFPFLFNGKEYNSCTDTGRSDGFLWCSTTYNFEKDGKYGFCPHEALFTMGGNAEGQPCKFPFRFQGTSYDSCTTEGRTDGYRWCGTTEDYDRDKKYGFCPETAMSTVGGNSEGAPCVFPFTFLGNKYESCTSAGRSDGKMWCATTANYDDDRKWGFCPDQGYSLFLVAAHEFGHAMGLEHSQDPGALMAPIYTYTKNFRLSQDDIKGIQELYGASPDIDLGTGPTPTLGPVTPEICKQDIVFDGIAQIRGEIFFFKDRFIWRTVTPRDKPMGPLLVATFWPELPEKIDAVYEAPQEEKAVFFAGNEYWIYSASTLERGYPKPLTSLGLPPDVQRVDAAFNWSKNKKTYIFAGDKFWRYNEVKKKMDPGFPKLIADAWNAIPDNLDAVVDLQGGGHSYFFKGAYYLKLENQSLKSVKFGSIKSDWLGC

Interstitial collagenase = molecular target: T1, Interstitial collagenase (Homo sapiens, UniProt P03956); experiment: Affinity towards Matrix metalloprotease-1 (MMP-1)
T1 sequence (P03956 whole entry): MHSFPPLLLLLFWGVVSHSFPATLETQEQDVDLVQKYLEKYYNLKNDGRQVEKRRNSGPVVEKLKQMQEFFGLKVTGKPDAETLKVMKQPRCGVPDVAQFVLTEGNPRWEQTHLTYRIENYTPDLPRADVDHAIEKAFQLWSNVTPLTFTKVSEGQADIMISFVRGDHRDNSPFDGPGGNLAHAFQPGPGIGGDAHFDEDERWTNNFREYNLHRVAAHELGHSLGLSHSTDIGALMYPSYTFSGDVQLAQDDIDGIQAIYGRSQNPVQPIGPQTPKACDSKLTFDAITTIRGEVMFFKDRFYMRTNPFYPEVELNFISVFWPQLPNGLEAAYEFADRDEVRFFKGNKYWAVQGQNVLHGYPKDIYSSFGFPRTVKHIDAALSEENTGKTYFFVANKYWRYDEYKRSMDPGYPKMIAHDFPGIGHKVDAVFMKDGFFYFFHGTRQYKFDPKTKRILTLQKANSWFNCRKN

[3] = molecular target: T2, Disintegrin and metalloproteinase domain-containing protein 17 (Sus scrofa, UniProt O77636); experiment: Inhibitory activity against porcine Tumor necrosis factor alpha converting enzyme.
T2 sequence (O77636 whole entry, the tested form may be a part): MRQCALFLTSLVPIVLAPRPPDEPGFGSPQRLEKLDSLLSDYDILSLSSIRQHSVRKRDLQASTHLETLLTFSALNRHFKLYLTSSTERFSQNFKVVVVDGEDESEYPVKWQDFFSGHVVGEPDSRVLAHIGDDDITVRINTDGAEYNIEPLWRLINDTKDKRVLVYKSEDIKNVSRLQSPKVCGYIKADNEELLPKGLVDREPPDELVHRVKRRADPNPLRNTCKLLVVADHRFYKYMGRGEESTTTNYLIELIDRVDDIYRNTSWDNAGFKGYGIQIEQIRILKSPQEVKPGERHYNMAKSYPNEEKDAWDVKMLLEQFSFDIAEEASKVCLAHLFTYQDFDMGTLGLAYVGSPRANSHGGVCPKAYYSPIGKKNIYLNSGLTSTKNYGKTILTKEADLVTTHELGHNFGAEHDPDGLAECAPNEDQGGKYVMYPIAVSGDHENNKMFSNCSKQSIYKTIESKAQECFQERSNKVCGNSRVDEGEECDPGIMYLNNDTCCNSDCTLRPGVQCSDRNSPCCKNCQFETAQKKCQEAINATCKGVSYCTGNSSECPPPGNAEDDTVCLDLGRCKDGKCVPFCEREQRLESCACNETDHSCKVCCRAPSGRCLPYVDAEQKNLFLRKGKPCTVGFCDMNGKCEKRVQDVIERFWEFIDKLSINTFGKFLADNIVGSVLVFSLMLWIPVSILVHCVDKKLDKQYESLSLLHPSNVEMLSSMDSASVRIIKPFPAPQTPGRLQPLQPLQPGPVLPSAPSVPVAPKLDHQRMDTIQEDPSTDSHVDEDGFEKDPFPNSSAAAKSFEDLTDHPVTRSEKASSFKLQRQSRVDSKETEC

[4] = molecular target: Disintegrin and metalloproteinase domain-containing protein 17 (Homo sapiens, UniProt P78536); experiment: Inhibition of Tumor necrosis factor alpha secretion in LPS-stimulated human whole blood assay; format: functional, tissue-based
Chain of Disintegrin and metalloproteinase domain-containing protein 17 (Homo sapiens, UniProt P78536) (P78536 whole entry, the tested form may be a part): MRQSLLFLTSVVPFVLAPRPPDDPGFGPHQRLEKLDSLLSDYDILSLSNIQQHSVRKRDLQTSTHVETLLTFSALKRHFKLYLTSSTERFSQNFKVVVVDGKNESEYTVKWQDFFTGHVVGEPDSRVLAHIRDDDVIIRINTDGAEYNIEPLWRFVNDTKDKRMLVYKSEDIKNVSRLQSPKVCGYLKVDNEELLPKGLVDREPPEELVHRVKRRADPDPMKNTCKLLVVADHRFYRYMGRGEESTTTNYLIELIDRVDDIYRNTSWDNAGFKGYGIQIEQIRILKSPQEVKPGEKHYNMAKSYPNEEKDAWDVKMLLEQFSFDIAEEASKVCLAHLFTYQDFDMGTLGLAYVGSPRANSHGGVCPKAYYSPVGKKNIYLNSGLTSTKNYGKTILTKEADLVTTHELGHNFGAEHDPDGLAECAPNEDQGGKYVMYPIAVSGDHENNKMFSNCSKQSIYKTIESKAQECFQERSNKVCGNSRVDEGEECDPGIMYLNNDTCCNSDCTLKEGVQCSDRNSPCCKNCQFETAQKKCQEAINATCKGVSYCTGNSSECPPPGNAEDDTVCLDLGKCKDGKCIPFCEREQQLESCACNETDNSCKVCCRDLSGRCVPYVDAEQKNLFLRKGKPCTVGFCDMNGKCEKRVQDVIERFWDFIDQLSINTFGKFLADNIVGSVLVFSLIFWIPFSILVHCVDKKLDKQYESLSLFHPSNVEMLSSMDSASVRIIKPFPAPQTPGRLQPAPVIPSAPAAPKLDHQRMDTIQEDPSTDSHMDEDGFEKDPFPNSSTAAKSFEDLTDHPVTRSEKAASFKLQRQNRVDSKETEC

Canis familiaris [5] = experiment: (§1) The compound was administered intravenously at a dose of 4 mg/Kg for determination area under curve; format: functional, organism-based; conditions: Canis lupus familiaris
Outline: (§2)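 Sprague Dawley rats and Beagle dogs were dosed in cassette fashion, iv at 4 mg/kg or orally at 8 mg/kg. Plasma samples were analysed by LC–MS–MS. The iv arm gave clearance, volume of distribution at steady state, terminal half-life and AUC. The oral arm gave tmax and bioavailability. Two animals were used per dosing group.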

Rattus norvegicus [6] = experiment: as §1; format: functional, organism-based; outline: as §2
Rattus norvegicus [7] = experiment: (§3) The compound was administered intravenously at a dose of 4 mg/Kg for determination of systemic clearance; format: functional, organism-based; outline: as §2
Canis familiaris [8] = experiment: (§4) The compound was administered intravenously at a dose of 4 mg/Kg for determination of terminal half life; format: functional, organism-based; conditions: Canis lupus familiaris
Outline: (§5)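 Cassette dosing in Sprague Dawley rats and Beagle dogs, given intravenously at 4 mg/kg. Plasma samples were analysed by LC–MS–MS, and terminal half-life was derived from the plasma profile. Two animals per dosing group.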

Rattus norvegicus [9] = experiment: as §4; format: functional, organism-based; outline: as §5
Canis familiaris [10] = experiment: (§6) The compound was administered orally at a dose of 8 mg/Kg for determination of t max; format: functional, organism-based; conditions: Canis lupus familiaris; outline: as §2
Rattus norvegicus [11] = experiment: as §6; format: functional, organism-based; outline: as §2
[12] = (§7) The compound was administered intravenously at a dose of 4 mg/Kg for determination of volume of distribution at steady state; format: ADME, organism-based, Canis lupus familiaris; conditions: dog, in vivo, iv, read-out: Vss; outline: as §2
[13] = as §3; format: ADME, organism-based, Canis lupus familiaris; conditions: dog, in vivo, iv; outline: as §2
Stromelysin-1 = Stromelysin-1 (Homo sapiens, UniProt P08254); experiment: Affinity for Matrix metalloprotease-3 (MMP-3)
Chain of Stromelysin-1 (P08254 whole entry): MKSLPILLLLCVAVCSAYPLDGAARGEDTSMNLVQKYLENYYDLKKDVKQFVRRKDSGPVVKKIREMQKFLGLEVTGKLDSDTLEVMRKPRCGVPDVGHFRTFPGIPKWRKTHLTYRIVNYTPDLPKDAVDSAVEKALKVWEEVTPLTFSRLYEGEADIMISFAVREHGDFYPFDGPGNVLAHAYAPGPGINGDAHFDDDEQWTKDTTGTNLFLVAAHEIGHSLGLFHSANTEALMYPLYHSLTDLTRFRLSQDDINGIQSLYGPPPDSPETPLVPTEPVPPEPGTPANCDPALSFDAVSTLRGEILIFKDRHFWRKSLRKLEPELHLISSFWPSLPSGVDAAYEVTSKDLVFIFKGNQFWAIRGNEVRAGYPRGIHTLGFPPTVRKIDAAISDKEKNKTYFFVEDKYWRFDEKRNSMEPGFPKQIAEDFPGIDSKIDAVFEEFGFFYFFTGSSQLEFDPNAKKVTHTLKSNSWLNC

Neutrophil collagenase = Neutrophil collagenase (Homo sapiens, UniProt P22894); experiment: Affinity for Matrix metalloprotease-8 (MMP-8)
Chain of Neutrophil collagenase (P22894 whole entry): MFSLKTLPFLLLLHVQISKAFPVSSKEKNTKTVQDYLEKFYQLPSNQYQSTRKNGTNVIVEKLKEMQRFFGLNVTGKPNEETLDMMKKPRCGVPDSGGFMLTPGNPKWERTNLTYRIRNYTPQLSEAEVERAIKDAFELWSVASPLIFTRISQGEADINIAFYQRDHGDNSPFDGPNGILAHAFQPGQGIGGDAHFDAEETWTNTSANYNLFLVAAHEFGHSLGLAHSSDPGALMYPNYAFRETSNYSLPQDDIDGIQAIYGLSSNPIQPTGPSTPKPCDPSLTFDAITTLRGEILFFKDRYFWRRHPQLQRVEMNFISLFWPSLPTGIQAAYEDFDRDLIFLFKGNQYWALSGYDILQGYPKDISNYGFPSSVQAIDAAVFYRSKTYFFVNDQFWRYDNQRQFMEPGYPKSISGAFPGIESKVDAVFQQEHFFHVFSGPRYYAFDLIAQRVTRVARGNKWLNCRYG

Matrilysin = molecular target: T3, Matrilysin (Homo sapiens, UniProt P09237); experiment: Affinity for Matrix metalloprotease-7 (MMP-7)
T3 sequence (P09237 whole entry): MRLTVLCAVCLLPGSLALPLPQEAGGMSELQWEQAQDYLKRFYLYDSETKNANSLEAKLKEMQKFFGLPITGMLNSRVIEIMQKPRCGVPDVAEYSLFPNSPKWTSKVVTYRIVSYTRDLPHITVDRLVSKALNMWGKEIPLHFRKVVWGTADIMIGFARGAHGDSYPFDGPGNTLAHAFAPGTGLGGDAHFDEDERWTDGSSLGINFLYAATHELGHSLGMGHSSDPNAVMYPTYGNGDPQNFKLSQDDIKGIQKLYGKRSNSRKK

Collagenase 3 = Collagenase 3 (Homo sapiens, UniProt P45452); experiment: Affinity for Matrix metalloprotease-13 (MMP-13)
[14] = molecular target: Matrix metalloproteinase-14 (Homo sapiens, UniProt P50281); experiment: Affinity for Matrix metalloprotease-14 (MMP-14)
[15] = molecular target: Matrix metalloproteinase-15 (Homo sapiens, UniProt P51511); experiment: Affinity for Matrix metalloprotease-15 (MMP-15)
Chain of Matrix metalloproteinase-15 (P51511 whole entry): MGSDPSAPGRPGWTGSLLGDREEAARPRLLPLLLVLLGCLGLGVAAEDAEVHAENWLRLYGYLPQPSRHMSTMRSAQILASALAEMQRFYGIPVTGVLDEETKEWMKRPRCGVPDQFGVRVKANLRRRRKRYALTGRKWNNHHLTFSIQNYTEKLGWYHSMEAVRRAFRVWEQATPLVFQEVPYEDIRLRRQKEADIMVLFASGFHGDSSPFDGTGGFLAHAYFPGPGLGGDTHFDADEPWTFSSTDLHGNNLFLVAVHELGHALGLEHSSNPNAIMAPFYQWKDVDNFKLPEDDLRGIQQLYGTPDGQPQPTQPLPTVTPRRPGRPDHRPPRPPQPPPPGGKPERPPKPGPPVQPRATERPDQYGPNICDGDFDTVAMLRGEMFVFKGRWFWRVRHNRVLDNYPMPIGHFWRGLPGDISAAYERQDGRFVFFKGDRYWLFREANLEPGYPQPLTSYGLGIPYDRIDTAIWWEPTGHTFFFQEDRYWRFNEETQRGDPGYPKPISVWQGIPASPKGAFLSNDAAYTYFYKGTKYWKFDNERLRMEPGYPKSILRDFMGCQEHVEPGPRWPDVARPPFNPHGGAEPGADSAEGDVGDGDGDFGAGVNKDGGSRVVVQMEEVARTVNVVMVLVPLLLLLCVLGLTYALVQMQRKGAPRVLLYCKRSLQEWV

[16] = molecular target: Matrix metalloproteinase-16 (Homo sapiens, UniProt P51512); experiment: Affinity for Matrix metalloprotease-16 (MMP-16)
[17] = as §7; format: ADME, organism-based; conditions: rat, in vivo, iv, read-out: Vss; outline: as §2
[18] = molecular target: T2, Disintegrin and metalloproteinase domain-containing protein 17; experiment: Affinity for Tumor necrosis factor alpha converting enzyme (TACE)
[19] = (§8) Bioavailability (dose 8 mg/kg p.o.); format: ADME, organism-based, Canis lupus familiaris; conditions: dog, in vivo, po; outline: as §2
[20] = as §8; format: ADME, organism-based; conditions: rat, in vivo, po; outline: as §2

Chain of Matrix metalloproteinase-9 (P14780 whole entry): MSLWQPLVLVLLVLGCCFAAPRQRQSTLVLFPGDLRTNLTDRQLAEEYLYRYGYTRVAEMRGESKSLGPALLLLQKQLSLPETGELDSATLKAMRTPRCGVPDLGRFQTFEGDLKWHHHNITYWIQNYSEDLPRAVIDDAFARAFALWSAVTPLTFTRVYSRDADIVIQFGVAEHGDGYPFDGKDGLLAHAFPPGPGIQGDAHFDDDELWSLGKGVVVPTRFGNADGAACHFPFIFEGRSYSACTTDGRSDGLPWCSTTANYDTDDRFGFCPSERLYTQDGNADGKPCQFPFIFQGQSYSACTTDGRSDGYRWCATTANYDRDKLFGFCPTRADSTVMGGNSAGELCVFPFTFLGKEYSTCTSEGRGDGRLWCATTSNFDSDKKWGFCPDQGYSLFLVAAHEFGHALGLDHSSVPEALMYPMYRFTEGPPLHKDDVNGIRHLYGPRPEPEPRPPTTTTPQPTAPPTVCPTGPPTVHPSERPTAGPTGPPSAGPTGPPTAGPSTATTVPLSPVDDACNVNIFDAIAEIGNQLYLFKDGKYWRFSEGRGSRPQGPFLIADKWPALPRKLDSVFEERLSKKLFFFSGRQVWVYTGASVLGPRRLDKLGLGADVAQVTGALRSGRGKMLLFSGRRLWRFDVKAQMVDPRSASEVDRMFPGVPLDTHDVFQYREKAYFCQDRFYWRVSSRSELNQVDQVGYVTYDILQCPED

Row | SMILES | pKi [1] | pKi [2] | pKi (Interstitial collagenase) | pIC50 [3] | further results
1 | Cc1cncc(C)c1COc1ccc([C@]2(C)CCN([C@H](C)C(=O)NO)C2=O)cc1 (stereo in doubt; 5q) |  |  |  | 8.52 | pIC50 [4]: 5.18
2 | C[C@H](C(=O)NO)N1CC[C@@](C)(c2ccc(OCc3ccnc4ccccc34)cc2)C1=O |  |  |  | 8.74 | pIC50 [4]: 5.65
3 | Cc1cc(COc2ccc([C@]3(C)CCN([C@H](C)C(=O)NO)C3=O)cc2)c2ccccc2n1 (stereo in doubt; 5s) |  |  |  | 9.00 | 
4 | Cc1cc(COc2ccc([C@]3(C)CCN([C@H](C)C(=O)NO)C3=O)cc2)c2ccccc2n1 (stereo in doubt) [listing 1 of 2 here] |  |  |  |  | AUC (Canis familiaris [5]): 4430 ng·h/mL; AUC (Rattus norvegicus [6]): 1810 ng·h/mL; CL (mL.min-1.kg-1) (Rattus norvegicus [7]): 35; T1/2 (Canis familiaris [8]): 7.1 h; T1/2 (Rattus norvegicus [9]): 11.8 h; Tmax (Canis familiaris [10]): 0.38 h; Tmax (Rattus norvegicus [11]): 0.38 h
5 | Cc1cncc(C)c1COc1ccc([C@]2(C)CCN([C@H](C)C(=O)NO)C2=O)cc1 (stereo in doubt; 5p) |  |  |  | 7.80 | pIC50 [4]: 5.09
6 | C[C@H](C(=O)NO)N1CC[C@@](C)(c2ccc(Oc3ccccc3)cc2)C1=O | > 8.68 | > 8.55 | 6.84 | 6.73 | 
7 | C=CCOc1ccc([C@]2(C)CCN([C@H](C)C(=O)NO)C2=O)cc1 | 7.96 | 7.85 | 6.47 | 7.01 | 
8 | C[C@H](C(=O)NO)N1CC[C@@](C)(c2ccc(OCc3cc(C(F)(F)F)cc(C(F)(F)F)c3)cc2)C1=O | < 5.70 | < 5.52 | < 5.30 | 8.70 | 
9 | C[C@H](C(=O)NO)N1CC[C@@](C)(c2ccc(OC(C)(C)C)cc2)C1=O |  |  |  | < 5.00 | 
10 | C[C@H](C(=O)NO)N1CC[C@@](C)(c2ccc(OCc3ccncc3)cc2)C1=O |  |  |  | 7.68 | pIC50 [4]: 5.23

The next lines start with results.

Row | pKi [1] | pKi [2] | pKi (Interstitial collagenase) | SMILES | pIC50 [3] | further results
11 | 7.46 | 7.09 | 5.64 | C[C@H](C(=O)NO)N1CC[C@@](C)(c2ccc(-c3ccccc3)cc2)C1=O | 4.89 | 
12 | 6.62 | 6.97 | 6.66 | C[C@H](C(=O)NO)N1CC[C@@](C)(c2ccccc2)C1=O | 5.66 | 
13 | 7.18 | 7.46 | < 5.30 | C[C@H](C(=O)NO)N1CC[C@@](C)(c2ccc(OCc3ccccc3[N+](=O)[O-])cc2)C1=O | 8.40 | 
14 | < 5.70 | < 5.52 | < 5.30 | COc1cc(COc2ccc([C@]3(C)CCN([C@H](C)C(=O)NO)C3=O)cc2)cc(OC)c1 | 8.15 | 
15 | 7.40 | 7.96 | < 5.30 | C[C@H](C(=O)NO)N1CC[C@@](C)(c2ccc(OCc3ccc([N+](=O)[O-])cc3)cc2)C1=O | 8.22 | 
16 | 4.99 | 5.69 | 4.52 | Cc1cc(COc2ccc([C@]3(C)CCN([C@H](C)C(=O)NO)C3=O)cc2)c2ccccc2n1 (stereo in doubt) [listing 2 of 2 here] |  | Vd [12]: 0.93 L/kg; clearance [13]: 15.7 mL/min/kg; pKi (Stromelysin-1): 6.85; pKi (Neutrophil collagenase): 6.59; pKi (Matrilysin): 6.59; pKi (Collagenase 3): 5.85; pKi [14]: 4.80; pKi [15]: 5.40; pKi [16]: 5.80; Vd [17]: 2 L/kg; pKi [18]: 9.25; bioavailability [19]: 32%; bioavailability [20]: 41%
17 | 6.23 | 6.15 | 5.40 | CC(C)Cc1ccc([C@]2(C)CCN([C@H](C)C(=O)NO)C2=O)cc1 | 6.00 | 
18 | 5.79 | 5.24 | 5.32 | Cc1cc(C)cc(COc2ccc([C@]3(C)CCN([C@H](C)C(=O)NO)C3=O)cc2)c1 | 8.40 | 
19 | 7.41 | 7.42 | < 5.30 | C[C@H](C(=O)NO)N1CC[C@@](C)(c2ccc(OCc3cccc([N+](=O)[O-])c3)cc2)C1=O | 8.22 | 
20 | 8.05 | 8.32 | 7.04 | COc1ccc([C@]2(C)CCN([C@H](C)C(=O)NO)C2=O)cc1 | 6.05 | 
21 | 7.54 | 7.72 | < 5.30 | C[C@H](C(=O)NO)N1CC[C@@](C)(c2ccc(OCc3ccccc3)cc2)C1=O | 8.40 | 
